Source: ChEMBL document CHEMBL3352056, “Inhibition of prostaglandin E(2) production by synthetic minor prenylated chalcones and flavonoids: synthesis, biological activity, crystal structure, and in silico evaluation” (Bioorg Med Chem Lett, 2014)
The source made the active and inactive calls. No cut-off for these calls is given here.

Legend:
[1] = tested on: RAW264.7; experiment: Inhibition of IFN-gamma/LPS-induced PGE2 production in mouse RAW264.7 cells at 50 uM after 17 to 20 hrs by EIA method; assay type: functional
In short: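 In RAW 264.7 cells seeded at 4 × 10⁵/well and attached for 2 h at 37 °C, compound was added with LPS, using 0.1% final DMSO as vehicle. Incubation ran 17–20 h at 37 °C, 5% CO₂. Supernatant PGE₂ was quantified by EIA from a standard curve and expressed as percent inhibition at a single test concentration.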

[2] = Cytotoxicity against mouse RAW264.7 cells assessed as cell viability by MTT assay; assay type: cell-based; set-up: concentration or dose not given beside the values; conditions: read-out: Activity
In short: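 After the 17–20 h LPS co-treatment of RAW 264.7 cells (0.1% DMSO vehicle), the supernatant was removed and MTT (0.05 mg/mL) was added. Cells were held at 37 °C for 4 h. Formazan was dissolved in 100% DMSO and absorbance was read at 570 nm. Results are given as % viability. Culture viability before use was >95% by trypan blue.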

[3] = tested on: RAW264.7; experiment: Inhibition of IFN-gamma/LPS-induced PGE2 production in mouse RAW264.7 cells after 17 to 20 hrs by EIA method; assay type: functional, cell-based
In short: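 RAW 264.7 cells (4 × 10⁵/well) attached for 2 h at 37 °C, 5% CO₂. They were then co-incubated with LPS and compound in DMSO (0.1% final) for 17–20 h. Supernatant PGE₂ was measured by EIA against a standard curve. Dose-response testing spanned 0.78 to 50; group differences were tested by one-way ANOVA with Dunnett's test.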

[4] = tested on: RAW264.7; experiment: Inhibition of IFN-gamma/LPS-induced nitric oxide production in mouse RAW264.7 cells by Griess assay; assay type: functional, cell-based

Row | Structure (SMILES) | inhibition at 50 µM [1] | viability [2] | IC50 [3] | IC50 [4] | inhibition [1]
1 | COc1ccc2c(c1)O/C(=C\c1ccc(OC)c(OC)c1)C2=O | 76% | > 100% | – | – | –
2 | COc1cc(O)c(C(=O)/C=C/c2ccc(OC)c(OC)c2)cc1CC=C(C)C | 90% | > 100% | 2100 nM | 13800 nM | –
3 | COc1cc(O)c(C(=O)/C=C/c2ccc(O)c(O)c2)cc1CC=C(C)C | 61% | > 100% | – | – | –
4 | COc1ccc(C(=O)/C=C/c2ccc(C)cc2)c(O)c1 | – | 97% | – | – | inactive
5 | CC(C)=CCOc1ccc2c(c1)O/C(=C\c1ccc(C)cc1)C2=O | 43% | > 100% | – | – | –
6 | COc1cc2c(cc1CC=C(C)C)C(=O)/C(=C/c1ccc(OC)c(OC)c1)O2 | 83% | > 100% | – | – | –
7 | COc1ccc2c(c1)O/C(=C\c1ccc(C)cc1)C2=O | 78% | > 100% | – | – | –
8 | COc1ccc2c(=O)c(O)c(-c3ccc(C)cc3)oc2c1 | 70% | 78% | – | – | –
9 | COc1ccc(C(=O)/C=C/c2ccc(OC)c(OC)c2)c(O)c1 | 75% | > 100% | – | – | –
10 | COc1cc2c(cc1CC=C(C)C)C(=O)/C(=C/c1ccc(C)cc1)O2 | – | > 100% | – | – | inactive
11 | CC(C)=CCOc1ccc(/C=C2\Oc3ccccc3C2=O)cc1 | 77% | > 100% | – | – | –
12 | COc1ccc2c(=O)c(O)c(-c3ccc(OC)c(OC)c3)oc2c1 | 80% | 82% | – | – | –
13 | COc1ccc2c(=O)c(OCC=C(C)C)c(-c3ccc(OC)c(OC)c3)oc2c1 | 58% | > 100% | – | – | –
14 | COc1cc(O)c(C(=O)/C=C/c2ccc(C)cc2)cc1CC=C(C)C | 64% | > 100% | – | – | –
15 | COc1ccc2c(=O)c(OCC=C(C)C)c(-c3ccc(C)cc3)oc2c1 | 41% | > 100% | – | – | –
16 | COc1cc(O)c(C(=O)/C=C/c2ccc(Br)cc2)cc1CC=C(C)C | 70% | > 100% | – | – | –
17 | COc1cc(O)c(C(=O)/C=C/c2cccc(-c3ccc(F)cc3)c2)cc1CC=C(C)C | – | > 100% | – | – | inactive
18 | CS(=O)(=O)Nc1ccc([N+](=O)[O-])cc1OC1CCCCC1 [NS-398] | 97% | > 100% | 100 nM | – | –
19 | COc1cc(O)c(C(=O)/C=C/c2ccc(-c3ccc(F)cc3)cc2)cc1CC=C(C)C | 63% | > 100% | – | – | –
